# DENV2 CPE: inhibitors of DENV2 cytopathic effect, primary screen, cell-based, plate reader, single concentration | DENV2-infected cells, cytopathic effect rescue | CPE inhibition, % at 9.99 µM | 350,000 compounds, 1.7% hits; in the data active means CPE inhibition above about 20%, passing the limit was not always enough; inconclusive means no clear call, values can overlap the other calls; tested in BHK-21 cells
# ERAP1 HTS inh: human ERAP1 aminopeptidase inhibitors, primary screen, biochemical, single point, plate reader; Endoplasmic reticulum aminopeptidase 1 (Homo sapiens), Q9NZ08; recombinant ERAP1, Leu-AMC fluorescence, 60 min; inhibition, % at 10.7 µM; 340,000 compounds, 0.15% hits;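 active means mean replicate inhibition of at least 30%, or all replicates individually reaching that 30% level; inactive means mean below 30% and not every replicate reaching it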
# Target sequence (Q9NZ08 whole entry, looked up): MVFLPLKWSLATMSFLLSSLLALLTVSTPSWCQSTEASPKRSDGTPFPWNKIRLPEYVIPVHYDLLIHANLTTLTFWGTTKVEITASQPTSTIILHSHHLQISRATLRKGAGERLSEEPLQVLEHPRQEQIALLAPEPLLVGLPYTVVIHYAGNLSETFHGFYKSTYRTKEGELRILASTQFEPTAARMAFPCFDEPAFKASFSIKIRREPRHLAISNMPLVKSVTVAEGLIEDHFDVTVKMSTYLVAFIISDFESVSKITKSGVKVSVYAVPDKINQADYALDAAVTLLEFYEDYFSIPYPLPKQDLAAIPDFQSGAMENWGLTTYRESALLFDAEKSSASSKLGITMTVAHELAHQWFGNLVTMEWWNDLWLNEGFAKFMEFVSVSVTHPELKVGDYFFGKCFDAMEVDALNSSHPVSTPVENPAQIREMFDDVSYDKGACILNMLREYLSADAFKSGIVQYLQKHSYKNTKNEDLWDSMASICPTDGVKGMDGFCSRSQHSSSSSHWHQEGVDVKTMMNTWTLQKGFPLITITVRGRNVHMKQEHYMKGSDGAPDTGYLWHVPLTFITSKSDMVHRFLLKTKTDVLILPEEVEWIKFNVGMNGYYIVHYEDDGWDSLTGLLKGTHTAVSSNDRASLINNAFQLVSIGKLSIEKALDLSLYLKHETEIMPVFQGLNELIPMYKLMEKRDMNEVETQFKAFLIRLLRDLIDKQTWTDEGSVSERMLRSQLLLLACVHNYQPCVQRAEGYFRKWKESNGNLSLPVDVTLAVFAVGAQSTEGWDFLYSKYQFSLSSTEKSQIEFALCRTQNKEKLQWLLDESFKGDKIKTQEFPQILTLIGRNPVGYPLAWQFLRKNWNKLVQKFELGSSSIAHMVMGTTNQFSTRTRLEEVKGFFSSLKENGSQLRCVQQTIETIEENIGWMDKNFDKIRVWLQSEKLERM
# SIRT5 block: SIRT5 desuccinylase inhibitors, primary screen, biochemical, fluorescence imaging, single point, set 5. inhibition, % at 15 µM. AID 652115, 2013. Purified SirT5, succinyl-peptide AMC, trypsin-coupled fluorescence. 330,000 compounds, 1.1% hits; in the data active means inhibition above about 15%; inconclusive means no clear call, values can overlap the other calls
# CAL PDZ FP-1: CAL PDZ peptide-binding inhibitors, primary screen, biochemical, fluorescence polarization, Cer-tagged CAL PDZ, HTS; Golgi-associated PDZ and coiled-coil motif-containing protein (Homo sapiens), Q9HD26; purified CAL PDZ, TMR-peptide fluorescence polarization, 1 h; inhibition, % at 20 µM; 330,000 compounds, 0.02% hits; AID 504414, 2011;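 active means highest replicate inhibition of at least 40%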
#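 material = purified tagged CAL PDZ domain construct (CerCALP) | compound dosing = 20 µM, one dose | times = 1 h at RT | measured by = fluorescence polarization from S- and P-plane intensities, G-factor corrected | read-out = inhibition from polarization loss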
# S100A4 MyoIIA: inhibitors of S100A4-myosin IIA peptide binding, primary screen, biochemical, fluorescence polarization, TAMRA-MyoIIA peptide. inhibition, % at 10.7 µM. AID 652163, 2013. 360,000 compounds, 0.14% hits;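 active means mean inhibition of at least 70% across replicates, with every replicate also reaching that level; inconclusive means mean inhibition reaches 70% but some replicates fall short; inactive means mean inhibition below 70%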
#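 Compound dosing: one dose per compound; test system: human S100A4 monomer with TAMRA-labelled myosin IIA peptide; probe or stimulus: TAMRA-labelled myosin IIA heavy-chain peptide probe, 5 nM; medium: HEPES buffer with Ca2+, pH 7.2; schedule: 5 min incubation before reading; benchmarks: neutral control DMSO, positive control TFP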
# CAL PDZ FP-2: untagged CAL PDZ binding inhibitors, primary screen, biochemical, fluorescence polarization, HTS; AID 602252, 2012; inhibition, % at 24.9 µM; purified CAL PDZ, TMR-peptide fluorescence polarization, 1 h; 300,000 compounds, 0.92% hits;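 active means mean inhibition of at least 30% with at least half of replicates also reaching 30%; inconclusive means no clear call, values can overlap the other calls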
# Numbers stand for hits; 0 = inactive; ? = inconclusive; - = not tested or not shown; + = active, no number. Shown are actives, neighbours in structure and some others; about 2.9% of the full set was active somewhere.
SMILES,DENV2 CPE,ERAP1 HTS inh,SIRT5 block,CAL PDZ FP-1,S100A4 MyoIIA,CAL PDZ FP-2
CCCc1cc(=O)oc2c(CN3CCN(C)CC3)c(O)c(Cl)cc12,-,-,-,0,-,30.6
C[C@H](CO)N1C[C@H](C)[C@H](CN(C)CC2CC2)Oc2c(NS(=O)(=O)c3ccc(Cl)cc3)cccc2C1=O,0,0,0,-,0,-
CCSc1nc2nccnc2c(=O)[nH]1,0,0,0,0,0,96
Cc1ccc(S(=O)(=O)N[C@H]2C=C[C@H](CC(=O)NCc3ccncn3)O[C@@H]2CO)cc1,0,0,0,-,0,-
O=C(Cc1ccc(F)cc1)NC1CCCCCC1,0,0,0,0,0,0
CC(C)C1Cc2c(sc3c2c(=O)n(-c2ccccc2)c2n[nH]c(=S)n32)CO1 (stereo unspecified),0,0,0,0,0,+
CCCN1[C@@H]2c3ccc(-c4ccc(C(=O)N(C)C)cc4)c(=O)n3C[C@@H]2[C@@H](CO)[C@@H]1C(=O)NCCOC,0,0,0,-,0,-
COc1ccc(OC)c(NC(=O)CSc2ccc3ccccc3c2)c1,-,-,-,0,-,0
C[C@H](O)C#Cc1ccc2c(c1)O[C@H](CN(C)Cc1ccc(-c3ccccc3)cc1)[C@@H](C)CN([C@H](C)CO)S2(=O)=O,0,0,28,-,0,-
CCOC(=O)C1=C(C)N(C[C@@H]2CC[C@@H](Cc3ccc4cc(OC)ccc4c3)O2)C(=O)NC1c1ccccc1 (stereo partly specified),48.7,0,0,0,0,0
Cc1ccc(S(=O)(=O)N[C@H]2CC[C@@H](CCNC(=O)Nc3ccc(Cl)cc3)O[C@H]2CO)cc1,0,0,103,-,0,-
CC1=C(C(=O)N(C)C)CC(CC(=O)NCc2ccco2)C(=O)N1Cc1ccccc1 (stereo unspecified),0,0,16,-,0,-
C[C@]12CCC(=O)N1CCc1c2[nH]c2ccccc12,0,0,0,-,0,-
Cc1cc(C)n2nc(C(=O)Nc3ccc(S(=O)(=O)N4CCCC4)cc3)nc2n1,0,0,0,0,0,0
C[C@@H]1CN([C@@H](C)CO)C(=O)c2cc(NC(=O)c3ccccc3)ccc2O[C@@H](C)CCCCO[C@@H]1CN(C)S(=O)(=O)c1cccs1,45,-,-,-,-,-
COc1ccc(NC(=O)Nc2ccc3c(c2)C(=O)N([C@@H](C)CO)C[C@@H](C)[C@H](CN(C)C(=O)Nc2cccc4ccccc24)OCCCC[C@H](C)O3)cc1,0,0,20,-,0,-
CN(C)C(=O)c1cccc(-c2ccc([C@H]3[C@H]4CN(C(=O)CC5CC5)CC(=O)N4[C@H]3CO)cc2)c1,21,0,0,-,0,-
CC(=O)N(C)C[C@H]1Oc2ncc(C#C[C@@H](C)O)cc2C(=O)N([C@H](C)CO)C[C@H]1C,0,0,0,-,0,-
COc1cccc(-c2ccc3c(c2)[C@@H]2[C@@H](CCN2S(=O)(=O)c2cn(C)cn2)[C@@H](CO)N3)c1,35,0,0,-,0,-
COc1ccccc1-c1ccccc1[C@H]1[C@H](C#N)N(C(=O)C2CCC2)[C@H]1CO,50,0,0,-,0,-
Clc1ccccc1-c1cc2nc(NCCCn3ccnc3)ccn2n1,31.6,0,-,-,0,-
C[C@@H]1CN([C@@H](C)CO)S(=O)(=O)c2ccc(C#C[C@@H](C)O)cc2O[C@H]1CN(C)Cc1ccc(-c2ccccc2)cc1,0,0,35,-,0,-
COc1cccc(C(=O)Nc2ccc3c(c2)OC[C@@H](C)NC[C@H](C)[C@H](OC)CN(C)C3=O)c1,0,0,0,-,0,-
N#C/C(=C\c1ccc(OC(F)F)cc1)C(=O)N1CCCCC1,0,-,0,0,0,0
CC(C)C#Cc1ccc([C@@H]2[C@H]3CN(C(=O)C4CCCCC4)CC(=O)N3[C@H]2CO)cc1,0,0,0,-,0,-
